One test concerns Klebsiella aerogenes. The test can be described thus: Antibacterial activity against Klebsiella aerogenes assessed as growth inhibition after 18 hrs by serial dilution method. It is filed as functional. An outline of the steps:
(§1)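 Agar dilution MIC: serial dilutions in nutrient agar, each spot-inoculated with 0.001 mL of undiluted overnight broth culture. MIC read after 18 h incubation at 37 °C.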

The subject of the next test is Proteus mirabilis. The test can be described thus: Antibacterial activity against Proteus mirabilis assessed as growth inhibition after 18 hrs by serial dilution method. In kind it is functional. An outline of the steps: as §1
The subject of test [1] is Staphylococcus aureus. The test is described as follows: Antibacterial activity against beta-lactamase producing benzylpenicillin-resistant Staphylococcus aureus Russell assessed as growth inhibition after 18 hrs by serial dilution method. It is filed as functional.
For a further test, the system named is Salmonella typhi. The test can be described thus: Antibacterial activity against Salmonella typhi assessed as growth inhibition after 18 hrs by serial dilution method. In kind it is functional, Salmonella enterica subsp. enterica serovar Typhi. The note with it: Salmonella enterica.
The test system of test [2] is Staphylococcus aureus. The test can be described thus: Antibacterial activity against Staphylococcus aureus Oxford assessed as growth inhibition after 18 hrs by serial dilution method. In kind it is functional. Summed up:
as §1

The next test has as its system Shigella sonnei. The test is described as follows: Antibacterial activity against Shigella sonnei assessed as growth inhibition after 18 hrs by serial dilution method. It is filed as functional. Summed up:
as §1

A further test relates to Escherichia coli. The test is described as follows: Antibacterial activity against Escherichia coli assessed as growth inhibition after 18 hrs by serial dilution method. In kind it is functional. Summed up:
as §1

As a reminder, the MIC is the lowest concentration found to suppress growth.

SMILES strings stand for the structures. ≈ marks a conversion by molar mass, not a printed value.

Consider `CC1=C(C(=O)O)N2C(=O)[C@@H](NC(=O)[C@H](N)c3ccccc3)[C@H]2SC1` [CEPHALEXIN ANHYDROUS], for which the MIC was 5 µg/mL (≈ 14.4 µM) with Klebsiella aerogenes; 12.5 µg/mL (≈ 36 µM) in the test with Proteus mirabilis; 5 µg/mL (≈ 14.4 µM) in the test on Staphylococcus aureus [1]; 5 µg/mL (≈ 14.4 µM) in the test with Salmonella typhi; 1.25 µg/mL (≈ 3.6 µM) in the test with Staphylococcus aureus [2]; 5 µg/mL (≈ 14.4 µM) in the test on Shigella sonnei. For the same molecule, the minimal inhibitory concentration (MIC) in the test on Escherichia coli was determined as 12.5 µg/mL (≈ 36 µM).
`O=C(Cc1cccs1)N[C@@H]1C(=O)N2C(C(=O)[O-])=C(C[n+]3ccccc3)CS[C@H]12` [CEPHALORIDINE]: the minimal inhibitory concentration (MIC) came to 2.5 µg/mL (≈ 6.02 µM) in the test on Klebsiella aerogenes; 5 µg/mL (≈ 12 µM) in the test on Proteus mirabilis; 1.25 µg/mL (≈ 3.01 µM) with Staphylococcus aureus [1]; 1.25 µg/mL (≈ 3.01 µM) in the test on Salmonella typhi; 0.02 µg/mL (≈ 0.0481 µM) with Staphylococcus aureus [2]; 1.25 µg/mL (≈ 3.01 µM) in the test on Shigella sonnei. Also, in the test with Escherichia coli, the minimum inhibitory concentration (MIC) is 5 µg/mL (≈ 12 µM).
As to `CC(=O)OCC1=C(C(=O)O)N2C(=O)[C@@H](NC(=O)Cc3cccs3)[C@H]2SC1` [CEPHALOTHIN], the minimum inhibitory concentration (MIC) amounted to 5 µg/mL (≈ 12.6 µM) in the test with Klebsiella aerogenes; 5 µg/mL (≈ 12.6 µM) with Proteus mirabilis; 0.5 µg/mL (≈ 1.26 µM) in the test on Staphylococcus aureus [1]; 12.5 µg/mL (≈ 31.5 µM) in the test with Salmonella typhi; 0.12 µg/mL (≈ 0.303 µM) in the test on Staphylococcus aureus [2]; 5 µg/mL (≈ 12.6 µM) in the test on Shigella sonnei. Moreover, the MIC in the test on Escherichia coli is 5 µg/mL (≈ 12.6 µM).

Source of the values: ChEMBL document CHEMBL3272355, “Structure--activity relationships in cephalosporins prepared from penicillins. 1. 7beta-Acylamino derivatives of 3-benzyl- and 3-(3-pyridylmethyl)ceph-3-em-4-carboxylic acids” (1977).
